How the values were obtained:
[1] = test system: Mammalian orthoreovirus 1; test: Antiviral activity against Reovirus 1 3651 ATCC VR-214 infected in BHK21 cells assessed as inhibition of virus-induced cytopathogenicity after 3 to 4 days by MTT assay; type: functional, organism-based; details: Mammalian orthoreovirus 1, 3651 ATCC VR-214, BHK-21
How it was run: (§1)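 BHK (5×10^4/well) or MDBK (3×10^4/well) cells grown to confluent monolayers overnight, infected at m.o.i. 0.01 in maintenance MEM-Earl with 0.5% inactivated FBS. Serially diluted compounds added after 1 h. Viability read by MTT after 3–4 days at 37 °C. Values are expressed as % of untreated controls, and EC50 is derived by linear regression. Duplicate samples.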

[2] = Cytotoxicity against human MT4 cells after 96 hrs by MTT assay; type: cell-based
How it was run: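 Exponentially growing MT-4 cells seeded at 1×10^5 cells/mL in RPMI-1640 with 10% FBS and incubated with serial compound dilutions at 37 °C and 5% CO2. Viability measured by MTT after 96 h. CC50 by linear regression against untreated controls.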

[3] = test system: Vesicular stomatitis Indiana virus; test: Antiviral activity against Vesicular stomatitis virus indiana ATCC VR-1540 infected in african green monkey Vero-76 cells assessed as reduction in viral plaque after 2 days by crystal violet staining; type: functional, organism-based; details: ATCC VR-1540, Vero 76, 48 h
Poliovirus 1 = test: Antiviral activity against Polio virus type 1 strain sabin ATCC VR-1562 infected in african green monkey Vero-76 cells assessed as reduction in viral plaque after 2 days by crystal violet staining; type: functional, cell-based, Human poliovirus 1 strain Sabin; details: Enterovirus C, ATCC VR-1562, Vero 76, 48 h
[4] = test system: Human immunodeficiency virus 1; test: Antiviral activity against HIV1 3B infected in human MT4 cells assessed as inhibition of virus-induced cytopathogenicity after 4 days by MTT assay; type: functional, organism-based; details: Human immunodeficiency virus 1, 3B, MT4, 96 h
How it was run: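 MT-4 cells (1×10^4/well) in RPMI with serial compound dilutions, infected with HIV-1 IIIB at 100 CCID50 (m.o.i. 0.01). Viability measured by MTT after 4 days at 37 °C. EC50 for 50% protection from cytopathogenicity obtained by linear regression against untreated controls.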

[5] = Cytotoxicity against BHK21 cells by MTT assay; type: cell-based, Mesocricetus auratus; details: hamster, BHK-21 cells
How it was run: (§2)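 Mock-infected MDBK (6×10^5 cells/mL, MEM-E with 10% horse serum) or BHK (1×10^6 cells/mL, MEM-E with 10% FBS) cells incubated with serial compound dilutions at 37 °C and 5% CO2. Viability measured by MTT after 48–96 h. CC50 by linear regression against untreated controls.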

[6] = Antiviral activity against BVDV1 NADL ATCC VR-534 infected in MDBK cells assessed as inhibition of virus-induced cytopathogenicity after 3 to 4 days by MTT assay; type: functional, cell-based, Bovine viral diarrhea virus 1-NADL; details: Bovine viral diarrhea virus isolates and strains, ATCC VR-534, MDBK; how it was run: as §1
[7] = Cytotoxicity against african green monkey Vero 76 cells after 48 to 96 hrs by MTT assay; type: cell-based; details: chlorocebus sabaeus
Yellow fever virus = test: Antiviral activity against Yellow fever virus 17D infected in BHK21 cells assessed as inhibition of virus-induced cytopathogenicity after 3 to 4 days by MTT assay; type: functional, cell-based; details: BHK-21
[8] = Antiviral activity against Human respiratory syncytial virus A2 ATCC VR-1540 infected in african green monkey Vero-76 cells assessed as reduction in viral plaque after 5 days by crystal violet staining; type: functional, cell-based; details: ATCC VR-1540, Vero 76, 120 h
How it was run: (§3)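 Vero-76 monolayers (2×10^5 cells/well) infected for 2 h at 50–100 PFU/well. Unadsorbed virus removed. D-MEM with 1% inactivated FBS, 0.75% methylcellulose and serial compound dilutions added. Incubation at 37 °C for 3 days (CVB-5, HSV-1) or 5 days (RSV). Fixed and stained with 50% ethanol/0.8% crystal violet, then plaques counted. EC50 by linear regression versus untreated controls.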

Coxsackievirus B5 = test: Antiviral activity against Coxsackie virus type B5 Ohio-1 ATCC VR-29 infected in african green monkey Vero-76 cells assessed as reduction in viral plaque after 3 days by crystal violet staining; type: functional, organism-based; details: Enterovirus B, Ohio-1 ATCC VR-29, Vero 76, 72 h; how it was run: as §3
[9] = Cytotoxicity against MDBK cells after 48 to 96 hrs by MTT assay; type: cell-based, Bos taurus; details: cattle; how it was run: as §2
Vaccinia virus = test: Antiviral activity against Vaccinia virus Elstree-Lister ATCC VR-1549 infected in african green monkey Vero-76 cells assessed as reduction in viral plaque after 3 days by crystal violet staining; type: functional, organism-based; details: Orthopoxvirus vaccinia, Elstree-Lister ATCC VR-1549, Vero 76, 72 h
Human alphaherpesvirus 1 = test: Antiviral activity against Herpes simplex virus type 1 KOS ATCC VR-1493 infected in african green monkey Vero-76 cells assessed as reduction in viral plaque after 3 days by crystal violet staining; type: functional, organism-based; details: Human alphaherpesvirus 1, KOS ATCC VR1493, Vero 76, 72 h; how it was run: as §3

SMILES | EC50 [1] [µM] | CC50 at 96 h [2] [µM] | EC50 [3] [µM] | EC50 (Poliovirus 1) [µM] | EC50 [4] [µM] | CC50 [5] [µM] | EC50 [6] [µM] | CC50 [7] [µM] | EC50 (Yellow fever virus) [µM] | EC50 [8] [µM] | EC50 (Coxsackievirus B5) [µM] | CC50 [9] [µM] | EC50 (Vaccinia virus) [µM] | EC50 (Human alphaherpesvirus 1) [µM]
C/C(=N\NC(N)=S)c1ccc2[nH]c(-c3ccccc3)nc2c1 | > 32 | ≥ 100 | > 100 | > 100 | > 100 | 32 | 3.8 | > 100 | > 32 | > 100 | > 100 | 32 | – | –
C/C(=N\NC(N)=S)c1ccc2[nH]c(C3CCCCC3)nc2c1 | – | 48 | > 100 | > 100 | > 48 | 24 | 16 | > 100 | > 24 | > 100 | > 100 | > 100 | > 100 | –
COc1ccc(-c2nc3cc(/C(C)=N/O)ccc3[nH]2)c(OC)c1OC | > 100 | 51 | – | > 100 | > 51 | > 100 | > 100 | > 100 | > 100 | – | > 100 | > 100 | > 100 | > 100
CC(=O)c1ccc2[nH]c(-c3ccoc3)nc2c1 | – | > 100 | > 100 | > 100 | > 100 | 98 | 22 | > 100 | > 98 | – | > 100 | ≥ 100 | > 100 | > 100
COc1ccc(-c2nc3cc(/C(C)=N/NC(N)=O)ccc3n2C2CCCCC2)c(OC)c1 | – | 23 | – | > 20 | > 23 | 19 | 22 | 20 | > 19 | – | > 20 | 36 | > 20 | > 20
COc1ccc(-c2nc3cc(/C(C)=N/NC(N)=S)ccc3[nH]2)cc1 | > 13 | 5 | > 100 | > 100 | > 5 | 13 | 1.85 | > 100 | > 13 | – | > 100 | 13 | > 100 | –
COc1ccc(-c2nc3cc(/C(C)=N/NC(N)=S)ccc3n2C2CCCCC2)cc1 | – | 39 | > 40 | > 40 | > 39 | – | 7 | 40 | – | > 40 | > 40 | 32 | > 40 | > 40
C/C(=N\NC(N)=S)c1ccc2[nH]c(-c3ccc(Cl)cc3)nc2c1 | > 100 | 2 | > 100 | > 100 | > 2 | > 100 | 0.85 | > 100 | > 100 | – | > 100 | > 100 | > 100 | –
COc1ccc(-c2nc3cc(/C(C)=N/NC(N)=O)ccc3[nH]2)c(OC)c1 | > 100 | 21 | > 80 | > 80 | ≥ 21 | ≥ 100 | 2.55 | 80 | > 100 | – | > 80 | > 100 | 80 | –
CC(=O)c1ccc2c(c1)nc(-c1ccoc1)n2C1CCCCC1 | – | 63 | – | > 80 | > 63 | 77 | > 100 | 80 | > 77 | – | > 80 | > 100 | > 80 | > 80
C/C(=N\NC(N)=S)c1ccc2c(c1)nc(-c1ccoc1)n2C1CCCCC1 | – | 21 | > 25 | > 25 | > 21 | > 100 | > 100 | 25 | > 100 | – | > 25 | > 100 | > 25 | > 25
C/C(=N\NC(N)=S)c1ccc2c(c1)nc(-c1ccccn1)n2C1CCCCC1 | – | 23 | > 20 | > 20 | > 23 | 24 | 26 | 20 | > 24 | – | > 20 | 41 | > 20 | > 20
CC(=O)c1ccc2c(c1)nc(-c1ccccn1)n2C1CCCCC1 | – | 70 | > 90 | > 90 | > 70 | ≥ 100 | > 100 | > 90 | > 100 | – | > 90 | > 100 | > 90 | > 90
CC(=O)c1ccc2[nH]c(C3CCCCC3)nc2c1 | > 100 | > 100 | > 100 | > 100 | > 100 | > 100 | > 100 | > 100 | > 100 | – | 47 | > 100 | > 100 | > 100

From ChEMBL document CHEMBL2034874, “5-acetyl-2-arylbenzimidazoles as antiviral agents. Part 4” (Eur J Med Chem, 2012)
